In ChEMBL document CHEMBL1667733, “Cytotoxic amide alkaloids from Piper boehmeriaefolium” (J Nat Prod, 2011):
In brackets after ≈: the same amount, converted by molar mass. Activity calls are given as the source filed them. The rule behind the calls is not given here.

The molecules below were run on HeLa (assay: Cytotoxicity against human HeLa cells after 72 hrs by MTT assay).
Format: functional, cell-based
In short: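 HeLa cells in log-phase growth, harvested with 0.01% trypsin, seeded at 3.0 × 10^3 cells/well and grown overnight at 37 °C in humidified 5% CO2. Six concentrations (100.00, 33.33, 11.11, 3.70, 1.23, 0.41 µg/mL) added in triplicate. After 72 h at 37 °C, MTT added for 3 h more, supernatant removed, DMSO added. Absorbance read at 550 nm against 690 nm reference. Doxorubicin positive control.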

Question: Which IC50 does the source give for `O=C(/C=C/C=C/CCCC/C=C/c1ccc2c(c1)OCO2)N1CCCC1` here?
Answer: The IC50 was 11.6 µg/mL (≈ 32.8 µM).

Question: `CCCCC/C=C/C=C/C=C/C(=O)N1CCCC1` was tested. Which Activity did it give?
Answer: The Activity was “inactive”.

Question: For `COc1cc(CCC(=O)n2cccc2)cc(OC)c1O`, which Activity is on record?
Answer: Its Activity is “inactive”.

Question: With `O=C(/C=C/CCCC/C=C/c1ccc2c(c1)OCO2)N1CCCC1` [BRACHYAMIDE B] as the molecule, how does the IC50 read?
Answer: The IC50 was 15 µg/mL (≈ 45.7 µM).

Question: `O=C(CC/C=C/CCCC/C=C/c1ccc2c(c1)OCO2)N1CCCC1` was tested. Which IC50 did it give?
Answer: Its IC50 is 12.2 µg/mL (≈ 34.3 µM).

Question: Which IC50 does the source give for `O=C(CCCCCCC/C=C/c1ccc2c(c1)OCO2)N1CCCC1` here?
Answer: The IC50 was 2.67 µg/mL (≈ 7.77 µM).

Question: Which Activity does the source give for `COc1cc(CCC(=O)n2cccc2)cc(OC)c1OC` here?
Answer: Its Activity is “inactive”.

Question: For `CCCCC/C=C/C=C/C(=O)NCCc1ccc(O)c(OC)c1`, which Activity is on record?
Answer: The Activity was “inactive”.

Question: `O=C(/C=C/C=C\CC/C=C/c1ccc2c(c1)OCO2)N1CCCC1` was tested. Which IC50 did it give?
Answer: The IC50 was 7.42 µg/mL (≈ 22.8 µM).

Question: For `CCCCC/C=C/C=C/C(=O)NCC[S+](C)[O-]` (stereo not drawn), which Activity is on record?
Answer: Its Activity is “inactive”.

Question: `O=C(CCCCCC/C=C/c1ccc2c(c1)OCO2)N1CCCC1` was tested. Which IC50 did it give?
Answer: Its IC50 is 17.9 µg/mL (≈ 54.5 µM).

Question: How did the IC50 turn out when `O=C(/C=C/C=C/CC/C=C/c1ccc2c(c1)OCO2)N1CCCC1` was run?
Answer: Its IC50 is 13.7 µg/mL (≈ 42.2 µM).

Question: `COc1cccc2c1C(=O)c1c(O)c3c(c(O)c1C2=O)C[C@@](O)(C(=O)CO)C[C@@H]3O[C@H]1C[C@H](N)[C@H](O)[C@H](C)O1` [DOXORUBICIN] was tested. Which IC50 did it give?
Answer: The IC50 was 0.163 µg/mL (≈ 0.3 µM).
